Laboratory results from ChEMBL document CHEMBL5705890, “Antitumor activity of an allosteric inhibitor of centromere-associated protein-E” (Proc Natl Acad Sci U S A, 2010).

Columns and labels:
[1] = Anticancer activity against human CML-T1 cells assessed as cell growth inhibition measured after 72 hrs by DAPI staining based analysis; format: functional
Method in brief: (§1)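 Cells were seeded, and DNA content at 24 h after seeding (T0) was read by imaging of fixed, DAPI-stained cells. Cells were then exposed to a range of drug concentrations for a further 72 h (T72) and DNA content was read again. T72 values were normalized to T0, and GI50 was taken from curve fits as the concentration giving 50% growth inhibition relative to T0 and Ymax.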

SF-268 = test: Anticancer activity against human SF-268 cells assessed as cell doubling measured for 72 hrs by DAPI staining based analysis; format: functional
HCT-116 = test: Anticancer activity against human HCT-116 cells assessed as cell growth inhibition measured after 72 hrs by DAPI staining based analysis; format: functional
[2] = molecular target: Centromere-associated protein E (Homo sapiens, UniProt Q02224, K184T); test: Binding affinity to human CENP-E K184T mutant assessed as inhibition constant
Chain of Centromere-associated protein E (Homo sapiens, UniProt Q02224, K184T) (Q02224 whole entry K184T): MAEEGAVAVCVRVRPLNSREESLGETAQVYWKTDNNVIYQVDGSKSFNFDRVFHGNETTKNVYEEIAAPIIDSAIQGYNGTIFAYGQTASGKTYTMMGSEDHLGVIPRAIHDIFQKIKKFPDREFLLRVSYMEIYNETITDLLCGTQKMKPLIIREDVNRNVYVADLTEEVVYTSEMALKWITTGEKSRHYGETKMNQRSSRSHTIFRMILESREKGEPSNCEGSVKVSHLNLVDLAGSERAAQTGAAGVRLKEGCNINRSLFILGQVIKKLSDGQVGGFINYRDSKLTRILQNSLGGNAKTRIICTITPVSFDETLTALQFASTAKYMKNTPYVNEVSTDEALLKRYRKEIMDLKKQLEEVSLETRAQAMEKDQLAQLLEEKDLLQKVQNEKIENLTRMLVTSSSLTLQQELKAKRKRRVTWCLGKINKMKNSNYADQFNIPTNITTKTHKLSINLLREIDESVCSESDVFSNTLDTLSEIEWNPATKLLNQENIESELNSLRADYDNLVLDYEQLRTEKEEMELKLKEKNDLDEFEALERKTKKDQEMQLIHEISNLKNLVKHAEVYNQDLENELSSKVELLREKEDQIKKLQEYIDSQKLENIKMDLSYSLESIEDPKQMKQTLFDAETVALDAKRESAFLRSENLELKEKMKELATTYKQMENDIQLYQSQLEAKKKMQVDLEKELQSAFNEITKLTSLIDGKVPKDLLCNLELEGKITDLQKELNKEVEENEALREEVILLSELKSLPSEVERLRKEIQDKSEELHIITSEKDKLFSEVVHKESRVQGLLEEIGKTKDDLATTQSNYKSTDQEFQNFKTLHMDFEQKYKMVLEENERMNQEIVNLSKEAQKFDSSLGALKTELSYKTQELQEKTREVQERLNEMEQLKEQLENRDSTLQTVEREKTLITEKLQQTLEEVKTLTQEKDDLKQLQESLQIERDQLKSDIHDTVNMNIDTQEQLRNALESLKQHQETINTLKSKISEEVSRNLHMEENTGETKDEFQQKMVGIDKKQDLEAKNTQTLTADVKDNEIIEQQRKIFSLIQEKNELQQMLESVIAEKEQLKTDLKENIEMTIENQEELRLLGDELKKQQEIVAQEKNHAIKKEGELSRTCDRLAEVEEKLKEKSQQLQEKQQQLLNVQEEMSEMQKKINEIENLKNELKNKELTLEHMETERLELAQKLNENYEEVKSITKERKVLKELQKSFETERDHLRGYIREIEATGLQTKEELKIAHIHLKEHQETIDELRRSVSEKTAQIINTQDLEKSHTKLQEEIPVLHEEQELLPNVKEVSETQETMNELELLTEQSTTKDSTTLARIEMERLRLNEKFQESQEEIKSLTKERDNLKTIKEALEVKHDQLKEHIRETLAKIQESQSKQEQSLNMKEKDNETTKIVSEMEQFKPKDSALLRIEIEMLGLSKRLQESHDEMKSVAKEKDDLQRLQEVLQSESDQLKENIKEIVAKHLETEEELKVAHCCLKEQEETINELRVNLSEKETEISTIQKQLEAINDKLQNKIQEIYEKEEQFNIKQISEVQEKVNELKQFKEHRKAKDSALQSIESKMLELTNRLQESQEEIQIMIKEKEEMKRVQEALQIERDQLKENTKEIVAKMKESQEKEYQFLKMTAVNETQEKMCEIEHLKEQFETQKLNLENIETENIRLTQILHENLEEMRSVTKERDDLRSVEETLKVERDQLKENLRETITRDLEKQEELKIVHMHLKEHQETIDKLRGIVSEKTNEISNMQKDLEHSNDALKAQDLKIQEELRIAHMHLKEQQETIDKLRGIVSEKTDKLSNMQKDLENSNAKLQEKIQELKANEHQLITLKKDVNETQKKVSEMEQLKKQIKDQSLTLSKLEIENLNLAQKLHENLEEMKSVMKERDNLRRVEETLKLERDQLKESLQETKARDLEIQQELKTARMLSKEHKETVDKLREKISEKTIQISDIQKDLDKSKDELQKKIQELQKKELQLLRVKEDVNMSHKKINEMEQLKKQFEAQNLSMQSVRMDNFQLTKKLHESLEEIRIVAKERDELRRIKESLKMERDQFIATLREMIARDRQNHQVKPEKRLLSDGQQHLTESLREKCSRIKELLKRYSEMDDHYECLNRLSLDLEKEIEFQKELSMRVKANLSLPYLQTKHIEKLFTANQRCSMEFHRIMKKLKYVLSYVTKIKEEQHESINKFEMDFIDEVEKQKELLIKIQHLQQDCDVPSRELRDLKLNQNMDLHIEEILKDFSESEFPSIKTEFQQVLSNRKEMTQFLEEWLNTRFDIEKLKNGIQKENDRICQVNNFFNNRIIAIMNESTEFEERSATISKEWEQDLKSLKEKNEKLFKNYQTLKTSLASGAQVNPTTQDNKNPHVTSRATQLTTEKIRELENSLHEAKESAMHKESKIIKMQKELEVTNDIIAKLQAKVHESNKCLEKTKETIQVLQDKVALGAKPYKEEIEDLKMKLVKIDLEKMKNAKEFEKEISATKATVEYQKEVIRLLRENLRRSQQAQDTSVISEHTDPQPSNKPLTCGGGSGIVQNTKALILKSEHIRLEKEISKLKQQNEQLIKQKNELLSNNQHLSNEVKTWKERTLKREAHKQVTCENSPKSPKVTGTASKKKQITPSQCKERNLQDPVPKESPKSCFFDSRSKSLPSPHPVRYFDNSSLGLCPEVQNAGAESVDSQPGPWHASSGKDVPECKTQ

DB = test: Anticancer activity against human DB cells assessed as cell doubling measured for 72 hrs by DAPI staining based analysis; format: functional
NCI-H146 = test: Anticancer activity against human NCI-H146 cells assessed as cell doubling measured for 72 hrs by DAPI staining based analysis; format: functional
SW1417 = test: Anticancer activity against human SW1417 cells assessed as cell doubling measured for 72 hrs by DAPI staining based analysis; format: functional
LS-1034 = test: Anticancer activity against human LS1034 cells assessed as cell growth inhibition measured after 72 hrs by DAPI staining based analysis; format: functional
CAL-27 = test: Anticancer activity against human CAL-27 cells assessed as cell growth inhibition measured after 72 hrs by DAPI staining based analysis; format: functional; method in brief: as §1
NCI-H2052 = test: Anticancer activity against human NCI-H2052 cells assessed as cell doubling measured for 72 hrs by DAPI staining based analysis; format: functional
[3] = molecular target: Centromere-associated protein E (Homo sapiens, UniProt Q02224); test: Uncompetitive binding affinity to microtubule-stimulated ATPase activity of C-terminal 6-his-tagged CENP-E (2 to 340 residues)(unknown origin) expressed in Escherichia coli BL21(DE3) assessed as apparent inhibition constant; settings: read-out: Ki(app)
Chain of Centromere-associated protein E (Homo sapiens, UniProt Q02224) (Q02224 whole entry, the tested form may be a part): as the sequence (Q02224 whole entry K184T) above, with T184K counted along it
Method in brief: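 CENP-E motor domain (residues 2–340, C-terminal 6-his, from E. coli BL21(DE3)) run in MT-stimulated ATPase with 500 μM ATP, 5 μM paclitaxel-stabilized MT, 1 nM enzyme in PEM25 buffer, pH 6.8. Apparent Ki taken from the concentration-response curves with explicit correction for enzyme concentration.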

G-401 = test: Anticancer activity against human G-401 cells assessed as cell growth inhibition measured after 72 hrs by DAPI staining based analysis; format: functional
Method in brief: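 Cells seeded, DAPI-stained DNA content of fixed cells read by imaging 24 h after seeding (T0), and again after a further 72 h exposure to a range of drug concentrations (T72). T72 values were normalized to T0. Curve fits gave the concentration producing 50% growth inhibition relative to T0 and Ymax (GI50).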

[4] = molecular target: Centromere-associated protein E (Homo sapiens, UniProt Q02224, I182L/K184T); test: Binding affinity to human CENP-E I182L/K184T mutant assessed as inhibition constant
Chain of Centromere-associated protein E (Homo sapiens, UniProt Q02224, I182L/K184T) (Q02224 whole entry I182L/K184T): as the sequence (Q02224 whole entry K184T) above, with I182L counted along it

U2OS = test: Anticancer activity against human U2OS cells assessed as cell doubling measured for 72 hrs by DAPI staining based analysis; format: functional
[5] = Anticancer activity against human A7 cells assessed as cell growth inhibition measured after 72 hrs by DAPI staining based analysis; format: functional
Method in brief: (§2)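 Cells were seeded and, after 24 h, DNA content was read as T0. Cells were then exposed to varying drug concentrations for a further 72 h (T72). Fixed cells were DAPI-stained and DNA content measured by automated imaging. T72 values were normalized to T0. GI50 is the concentration giving 50% growth inhibition between T0 and Ymax, obtained by curve fitting.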

HuP-T4 = test: Anticancer activity against human HuP-T4 cells assessed as cell growth inhibition measured after 72 hrs by DAPI staining based analysis; format: functional
[6] = Anticancer activity against human MJ cells assessed as cell doubling measured for 72 hrs by DAPI staining based analysis; format: functional
OVCAR-4 = test: Anticancer activity against human OVCAR-4 cells assessed as cell doubling measured for 72 hrs by DAPI staining based analysis; format: functional
CGTH-W-1 = test: Anticancer activity against human CGTH-W-1 cells assessed as cell doubling measured for 72 hrs by DAPI staining based analysis; format: functional
647-V = test: Anticancer activity against human 647-V cells assessed as cell growth inhibition measured after 72 hrs by DAPI staining based analysis; format: functional; method in brief: as §2
HT-29 [7] = test: Antitumor activity against human HT-29 cells in xenograft model assessed as difference between median time to endpoint time of treated versus control group at 125 mg/kg; format: functional
OVCAR-3 = test: Anticancer activity against human OVCAR-3 cells assessed as cell growth inhibition measured after 72 hrs by DAPI staining based analysis; format: functional
NCI-H596 = test: Anticancer activity against human NCI-H596 cells assessed as cell growth inhibition measured after 72 hrs by DAPI staining based analysis; format: functional
MDA-MB-231 = test: Antitumor activity against human MDA-MB-231 cells in xenograft model assessed as difference between median time to endpoint time of treated versus control group at 125 mg/kg; format: functional
SNU-449 = test: Anticancer activity against human SNU-449 cells assessed as cell growth inhibition measured after 72 hrs by DAPI staining based analysis; format: functional
THP-1 = test: Anticancer activity against human THP-1 cells assessed as cell growth inhibition measured after 72 hrs by DAPI staining based analysis; format: functional
OV-90 = test: Anticancer activity against human OV-90 cells assessed as cell doubling measured for 72 hrs by DAPI staining based analysis; format: functional
[8] = Anticancer activity against human MT-3 cells assessed as cell doubling measured for 72 hrs by DAPI staining based analysis; format: functional
CAL-54 = test: Anticancer activity against human CAL-54 cells assessed as cell growth inhibition measured after 72 hrs by DAPI staining based analysis; format: functional; method in brief: as §1
SK-MEL-28 = test: Anticancer activity against human SK-MEL-28 cells assessed as cell growth inhibition measured after 72 hrs by DAPI staining based analysis; format: functional
CHP-212 = test: Anticancer activity against human CHP-212 cells assessed as cell growth inhibition measured after 72 hrs by DAPI staining based analysis; format: functional; method in brief: as §1
COLO-320-HSR = test: Anticancer activity against human COLO 320HSR cells assessed as cell growth inhibition measured after 72 hrs by DAPI staining based analysis; format: functional; method in brief: as §1
NCI-H716 = test: Anticancer activity against human NCI-H716 cells assessed as cell doubling measured for 72 hrs by DAPI staining based analysis; format: functional
DU-145 = test: Anticancer activity against human DU-145 cells assessed as cell doubling measured for 72 hrs by DAPI staining based analysis; format: functional
HT-29 [9] = test: Anticancer activity against human HT-29 cells assessed as cell growth inhibition measured after 72 hrs by DAPI staining based analysis; format: functional
BHT-101 = test: Anticancer activity against human BHT-101 cells assessed as cell growth inhibition measured after 72 hrs by DAPI staining based analysis; format: functional; method in brief: as §1

- GI50 (HCT-116): 31 nM
- Ki [2]: 12 nM
- Ki [3]: 3.2 nM
- Ki [4]: 18 nM
- GI50 (OVCAR-3): 42 nM
- GI50 (NCI-H596): 5020 nM
- GI50 (SNU-449): 236 nM
- GI50 (THP-1): 12 nM
- GI50 (SK-MEL-28): 31 nM
- GI50 (COLO-320-HSR): 153 nM
- GI50 (HT-29 [9]): 14 nM
Compound: CC(C)Oc1ccc(C(=O)N[C@H](CNC(=O)CN(C)C)Cc2ccc(-c3cn4cccc([C@H](C)O)c4n3)cc2)cc1Cl [GSK-923295A]
- GI50 [1]: 13 nM
- Activity (SF-268): 2.13
- Activity (DB): 2.76
- Activity (NCI-H146): 1.2
- Activity (SW1417): 1.94
- GI50 (LS-1034): 97 nM
- GI50 (CAL-27): 47 nM
- Activity (NCI-H2052): 2.09
- GI50 (G-401): 26 nM
- Activity (U2OS): 3.08
- GI50 [5]: 40 nM
- GI50 (HuP-T4): 158 nM
- Activity [6]: 3.39
- Activity (OVCAR-4): 2.94
- Activity (CGTH-W-1): 3.66
- GI50 (647-V): 72 nM
- Time (HT-29 [7]): 18 days
- Time (MDA-MB-231): 47.1 days
- Activity (OV-90): 1.87
- Activity [8]: 2.93
- GI50 (CAL-54): 49 nM
- GI50 (CHP-212): 34 nM
- Activity (NCI-H716): 1.41
- Activity (DU-145): 2.25
- GI50 (BHT-101): 100 nM
